Source: PubChem BioAssay
H9c2 TAG inh: inhibitors of triacylglycerol accumulation, primary screen, cell-based, uHTS, fluorescence, H9c2. H9c2 cells, Nile Red lipid (TAG) fluorescence; cells loaded with 200 µM oleic acid. inhibition, % at 12.5 µM. 0.66% of 230,000 active. AID 651582, 2012;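 active means pattern-corrected inhibition of lipid staining of at least 50% with the nuclear-stain viability signal not falling by more than 50%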
Jurkat NFkB inh: inhibitors of induced NF-kB luciferase reporter, primary screen, TCR NF-kB activation inhibitor project, cell-based, luminescence, uHTS; inhibition, % at 4 µM; Jurkat, PMA/ionomycin-induced NF-kB luciferase reporter; 0.53% of 330,000 active; in the data active means inhibition above about 50%
697 NFkB inh: inhibitors of PMA/ionomycin-induced NF-kB reporter, 697 cells, primary screen, B-cell NF-kB inhibitor project, cell-based, luminescence, uHTS; inhibition, % at 4 µM; 697 B-cell NF-kB luciferase reporter, 16 h; 0.33% of 330,000 active; in the data active means inhibition above about 35%
APP transl inh: inhibitors of APP translation via 5'UTR reporter, primary screen, APP 5'UTR luciferase, SH-SY5Y cells. SH-SY5Y APP 5'UTR-luciferase reporter, luminescence. inhibition, % at 2 µM. AID 1285, 2008. 0.82% of 190,000 active;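 active means inhibition above a set limit, derived from the sample mean plus 3 SD, cut at about 45% in these data; inconclusive means one replicate passes the limit while the other fails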
aSyn 5UTR inh: MLPCN primary screen, SNCA 5' untranslated region. alpha-synuclein 5'UTR reporter, inhibitor activity. inhibition, % (tested at 7.5 µM). 0.82% of 300,000 active; in the data active means inhibition above about 60%; inconclusive means no clear call, values can overlap the other calls;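 further: H4 neuroglioblastoma cells stably carrying SNCA 5'UTR luciferase fusion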
Hep lipid drop: inhibitors of hepatocyte lipid droplet formation, primary screen, imaging, high-throughput imaging, BODIPY stain | 0.4% of 240,000 active | AML12 mouse hepatocytes, oleate lipid droplets | inhibition, % at 6.5 µM | AID 1656, 2009;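 active means lipid droplet intensity inhibited by at least 50%, with more than 500 cells counted; inconclusive means wells with under 300 cells, treated as cytotoxic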
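Material – AML12 mouse liver cells · Also added – oleate loading, 100 µM · Compound dosing – 6.5 µM single-point dosing · Times – overnight treatment with compound plus oleate · Measured by – fluorescence imaging, 20x objective, two fields per well · Read-out – percent inhibition of filter-corrected integrated lipid droplet intensity per well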
Large screens that a line does not name were inactive. An excerpt weighted towards active compounds, which were near 1.9% of everything screened.

CCCCCc1cc(=O)oc2c(C(CCN3CCCC(C)C3)c3ccc4c(c3)OCO4)c(OC)cc(OC)c12 (stereo unspecified)	H9c2 TAG inh 78 (no result: APP transl inh)
Cc1cc(C(=O)Nc2ccc3c(c2)CCC3)c2ccccc2n1	none
Cc1[nH]nc2nc(SCC(=O)NCCC3=CCCCC3)n(-c3ccc(Br)cc3)c(=N)c12	aSyn 5UTR inh 74.5 (no result: H9c2 TAG inh, APP transl inh)
Cc1ccc(Cn2c(-c3nonc3N)nc3ccccc32)cc1	none (no result: Hep lipid drop)
O=C1OCC2=C1C(c1ccc3c(c1)OCO3)c1cc3c(cc1O2)OCO3 (stereo unspecified)	none (no result: Jurkat NFkB inh, 697 NFkB inh, APP transl inh, aSyn 5UTR inh, Hep lipid drop)
CCOc1ccccc1OCC(=O)N/N=C(\C)Cc1ccc(OC)cc1	APP transl inh 92.5, aSyn 5UTR inh 86.5 (no result: H9c2 TAG inh)
CCN1CCN(C(=S)c2ccc(-c3ccccc3)cc2)CC1	aSyn 5UTR inh 66 (no result: H9c2 TAG inh)
CCCS(=O)(=O)NC(=O)C1(C)CCCN(C(=O)c2ccc3ccccc3c2)C1 (stereo unspecified)	none (no result: Jurkat NFkB inh, 697 NFkB inh, APP transl inh, aSyn 5UTR inh, Hep lipid drop)
CC1CCC(C(C)C)C(OC(=O)Cn2c(-c3ccc(Br)cc3)[n+](C)c3ccccc32)C1 (stereo unspecified)	H9c2 TAG inh 89
CC(=O)NC(c1ccccc1)c1cc([N+](=O)[O-])c2cccnc2c1O (stereo unspecified)	none
O=C(NCCCN1CCN(c2cccc(Cl)c2)CC1)c1cccc(N2CCCC2=O)c1	none
CCOc1cc(C#N)c(NC(=O)c2cccnc2Cl)cc1OCC	none (no result: Hep lipid drop)
Nc1ccc(C(=O)n2c3ccccc3c3ccccc32)cc1	APP transl inh 94, aSyn 5UTR inh 117, Hep lipid drop inconclusive (no result: H9c2 TAG inh)
CC(C)C(=O)c1cn(CC(=O)NCc2ccco2)c2ccccc12	none
COc1cc(OC)c2c(-c3ccccc3)cc(=O)oc2c1C(CCN1CCCC(C)C1)c1ccc(N(C)C)cc1 (stereo unspecified)	H9c2 TAG inh 94 (no result: APP transl inh)
CN1CCN(CCCNc2nc3ccccc3c3nc(-c4ccccc4)nn23)CC1	none (no result: Jurkat NFkB inh, 697 NFkB inh, APP transl inh, aSyn 5UTR inh, Hep lipid drop)
COc1cc(/C=N/N=C(N)N)ccc1OCc1ccc(Cl)cc1	none (no result: H9c2 TAG inh)
O=C(COc1ccc(/C=N/NC(=O)c2cc3ccccc3o2)cc1Br)Nc1ccccc1	aSyn 5UTR inh 116 (no result: H9c2 TAG inh, Hep lipid drop)
COc1ccc(C2=Nn3c(nnc3-c3ccco3)SC2)cc1OC	aSyn 5UTR inh 79 (no result: Hep lipid drop)
O=C(NCCCN1CCN(c2cccc(Cl)c2)CC1)c1ccc(N2CCCC2=O)cc1	APP transl inh 67.4
COc1cc(C(=O)NC(=S)N(CCc2ccccc2)CCc2ccccc2)cc(OC)c1OC	aSyn 5UTR inh 69.2
CCOC(=O)N1CCc2c(sc3nc4n(c(=O)c23)N=C(c2ccc(OC)cc2)CS4)C1	none (no result: APP transl inh)
Cc1[nH]n(-c2ccccc2)c(=O)c1N=Nc1ccc2c(c1)OCCO2	none
CCOC(=O)c1ccc(NC(=O)c2c(C)[nH]c(C(=O)OCC)c2C)cc1	none (no result: H9c2 TAG inh)
CCOC(=O)c1sc(Nc2nc(C)cc(C)n2)nc1C	aSyn 5UTR inh 84.1 (no result: APP transl inh)
CC(C)(C)N1C(=O)[C@H]2[C@@H](c3ccc(Br)cc3)N3C(=O)N(c4ccccc4)C(=O)[C@@]3(C)[C@H]2C1=O	none (no result: APP transl inh)
O=C(Cn1ncnn1)OCc1ccccc1Cl	APP transl inh 67.7 (no result: H9c2 TAG inh, Hep lipid drop)
Cc1cccc2c1Sc1ccc(Cl)cc1CC2N1CCNCC1 (stereo unspecified)	aSyn 5UTR inh 104 (no result: H9c2 TAG inh, APP transl inh, Hep lipid drop)
Cc1ccc(NC(=O)c2cc(N3C(=O)C=CC3=O)ccc2N2CCOCC2)cc1Cl	APP transl inh 77 (no result: H9c2 TAG inh, Jurkat NFkB inh, 697 NFkB inh)
Cc1ccc(/C=C/C(=O)OCn2nnc3ccccc3c2=O)o1	none (no result: APP transl inh)
CN1CCN(c2ccc(-c3ccc4ccccc4n3)cc2)CC1	APP transl inh 51, aSyn 5UTR inh 112 (no result: Jurkat NFkB inh, 697 NFkB inh)
COc1ccc(CCNS(=O)(=O)c2ccc(N3CCCC3=O)cc2)cc1	none (no result: Hep lipid drop)
COc1ccc(NC(C)(C)c2nnnn2-c2c(C)cccc2C)cc1	none (no result: APP transl inh)
O=C(COC(=O)c1cc([N+](=O)[O-])ccc1N1CCOCC1)Nc1ccc(Cl)cc1	none (no result: APP transl inh)
COc1ccc(-c2nnc(SCC(=O)c3cc(C)n(Cc4cccs4)c3C)o2)cc1	none
COc1cccc(/C=N/NC(=O)c2c(C)nc3ccc(Br)cn23)c1O	APP transl inh 61.1, aSyn 5UTR inh 71.0 (no result: H9c2 TAG inh)
CCOC(=O)c1sc(Nc2nc(C)cc(OC)n2)nc1C	none
COc1ccc(-c2nc(-c3ccc(Br)o3)no2)cc1OC	none
